This is an account of results in ChEMBL document CHEMBL5055645 (J Med Chem, 2021).

Activity calls are given as the source filed them. The rule behind the calls is not given here.

The nature of data set [1]: Stability in human serum assessed as compound degradation measured at 2 mg/ml after 24 hrs at 37C by RP-HPLC analysis. The class given is ADME, cell-free. In a few lines:
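Peptide at 2 mg/mL final in 25% (v/v) pooled human male AB serum, incubated at 37 °C for 24 h. Samples quenched with equal volume acetonitrile on ice for 20 min and centrifuged at 4 °C. Supernatant diluted to 0.1 mg/mL and run on RP-HPLC. Intact peptide estimated from peak area at 215 nm.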

The nature of data set [2]: In vivo stability in C57BL/6J mouse serum assessed as compound degradation measured at 5 mg/kg, iv after 15 mins by LC/MS/MS analysis. It is filed as ADME, organism-based. The following applies: 0.25 h. A digest of the protocol: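 Mice (C57BL/6J, 8 weeks old, 20–30 g), 4 male and 4 female per group, given one i.v. dose of 5 mg/kg. Submandibular blood drawn into EDTA tubes at 15 min, 30 min, 1, 2, 4, 8 and 24 h. Plasma protein precipitated with 9:1 acetonitrile/acetic acid on ice, centrifuged, and the supernatant analysed by LC/MS/MS.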

Data set [3] has as its system Mus musculus. Kind of data set: Hyperglycemic effect in C57BL/6J mouse assessed as increase in blood glucose level at 500 microg/kg, iv measured measured up to 60 mins by intraperitoneal insulin tolerance test. It is filed as functional, organism-based. The following applies: dose 500.0 µg/kg. In a few lines: (§1)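 Wild-type 8-week-old female mice weighing 20–30 g, 7 groups of 5. Mice fasted 3 h, then given insulin (0.75 IU/kg). […] Blood glucose read with a glucometer at 15, 30 and 60 min post-injection.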

The test system of data set [4] is Mus musculus. The experiment in a line: Hyperglycemic effect in C57BL/6J mouse assessed as increase in blood glucose level at 50 microg/kg, iv measured measured up to 60 mins by intraperitoneal insulin tolerance test. The class given is functional, organism-based. The following applies: dose 50.0 µg/kg. A digest of the protocol: as §1
For data set [5], the system named is Mus musculus. Kind of data set: Hyperglycemic effect in C57BL/6J mouse assessed as increase in blood glucose level at 500 microg/kg, iv measured measured after 30 mins by intraperitoneal insulin tolerance test. The following applies: dose 500.0 µg/kg. The class given is functional, organism-based. A digest of the protocol:
(§2)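 Female C57BL/6J mice, 8 weeks old, 20–30 g, 5 per group. After a 3 h fast they received insulin 0.75 IU/kg, then a single i.v. dose of peptide (50 or 500 μg/kg) or saline. Blood glucose read by glucometer at 15, 30 and 60 min after injection.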

Data set [6] has as its system Mus musculus. Kind of data set: Hyperglycemic effect in C57BL/6J mouse assessed as increase in blood glucose level at 50 microg/kg, iv measured measured after 30 mins by intraperitoneal insulin tolerance test. It is filed as functional, organism-based. The following applies: dose 50.0 µg/kg. A digest of the protocol: as §2

As for GLUCAGON [listing 1 of 2 here], the Drug degradation in data set [1] is recorded as > 85%. Besides, in data set [2], the Stability result was “Unstable”.

For GLUCAGON [listing 2 of 2 here], the result in the data set on Mus musculus [3], in the data set with Mus musculus [4], in the data set on Mus musculus [5] and in the data set with Mus musculus [6] was Active.
